What all share (type): functional
The subject of assay [1] is KB. As to the kind of experiment: Cytotoxicity against human KB cells by sulforhodamine B assay. The conditions noted are these: read-out: ED50 (the source's name). The method, boiled down:
(§1)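 Cells grown in RPMI-1640 with 25 mM HEPES, 0.25% sodium bicarbonate, 10% FBS and 100 µg/mL kanamycin. Freshly trypsinized cells were seeded at 1500-7500 per well, and compounds were added from DMSO-diluted stock. After 3 days, attached cells were fixed with cold 50% TCA, stained with 0.4% SRB, and read at 562 nm. ED50 is the mean of ≥3 independent determinations.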
On the technique in general: The SRB assay estimates cell density from bound dye.

Assay [2] can be described thus: Cytotoxicity against human KB-VIN cells by sulforhodamine B assay. The following applies: KBVIN, read-out: ED50 (the source's name). The method, boiled down: as §1
Assay [3] is described as follows: Selectivity index, ratio of ED50 for human KB cells to ED50 for vincristine-resistant human KB-VIN cells. Put shortly: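 The ratio uses ED50 values from the 3-day SRB assay run in parallel on KB and vincristine-resistant KB-VIN cells. For each line, ED50 is the concentration giving 50% reduction in 562 nm absorbance relative to untreated cells, averaged over ≥3 independent determinations.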

The next assay relates to PC-3. As to the kind of experiment: Cytotoxicity against human PC3 cells by sulforhodamine B assay. The conditions noted are these: for EC50: read-out: ED50 (the source's name). Put shortly: as §1
The next assay has as its system A549. Briefly: Cytotoxicity against human A549 cells by sulforhodamine B assay. The conditions noted are these: for EC50: read-out: ED50 (the source's name). The method, boiled down:
as §1

The next assay relates to MCF7. As to the kind of experiment: Cytotoxicity against human MCF7 cells by sulforhodamine B assay. The following applies: read-out: ED50 (the source's name). Put shortly:
as §1

The test system of a further assay is HCT-8. As to the kind of experiment: Cytotoxicity against human HCT8 cells by sulforhodamine B assay. The following applies: for EC50: read-out: ED50 (the source's name). The method, boiled down:
as §1

Assay [4] concerns KB. Briefly: Cytotoxicity against human KB cells at 20 ug/mL by sulforhodamine B assay.

Values after ≈ are worked out from the molar mass of the structure shown. Active and inactive are the calls of the source. No cut-off for these calls is given here.

Turning to `COC1=C(C)C(O)=C2C(=O)C=C(c3ccccc3)OC2C1(C)C` (configuration not stated), the figures for the EC50 (in the assay on KB [1]; in assay [2]) were 38.5 µg/mL (≈ 123 µM) and 23 µg/mL (≈ 73.6 µM), respectively. In addition, the “Ratio ED50” value in assay [3] is recorded as 1.7.
Consider `CCC1=C(O)c2c(occ(-c3ccccc3)c2=O)C(CC)(CC)C1=O`, for which the EC50 in the assay on PC-3 was above 20 µg/mL; with KB [1] it was 16 µg/mL (≈ 47.3 µM); in the assay on A549, 18 µg/mL (≈ 53.2 µM); in the assay on MCF7 it was 10 µg/mL (≈ 29.6 µM); in the assay with HCT-8, 12 µg/mL (≈ 35.5 µM); in assay [2], 3.5 µg/mL (≈ 10.3 µM). In addition, the “Ratio ED50” value in assay [3] was 4.6.
Regarding `CCc1ccc(-c2cc(=O)c3c(O)c(CC)c(O)c(CC)c3o2)cc1`, the EC50 with KB [1] is above 20 µg/mL; in assay [2] it was 5 µg/mL (≈ 14.8 µM). Further, in assay [3], the “Ratio ED50” value is above 4.
For `COC1=CC(O)=C2C(=O)C=C(c3ccccc3)OC2C1(C)C` (configuration not stated) the same measures were 1.8 µg/mL (≈ 6.03 µM), 1.8 µg/mL (≈ 6.03 µM) and 1.
In the assay with KB [4], `CC1=C(O)c2c(oc(-c3c(C)cc(C)cc3C)cc2=O)C(C)(C)C1=O` [2,4,6-TRIMETHYL DESMOSDUMOTIN B] displayed an Activity below 50%. Further, the EC50 in assay [2] turned out to be 5.82 µg/mL (≈ 17.2 µM). Also, the “Ratio ED50” value in assay [3] is recorded as above 3.4.
For `CCC1=C(O)c2c(oc(-c3cccc4ccccc34)cc2=O)C(CC)(CC)C1=O` [2-(NAPHTHALEN-1-YL)-6,8,8-TRIETHYL DESMOSDUMOTIN B], the EC50 with PC-3 amounted to 0.4 µg/mL (≈ 1.03 µM); with KB [1], 0.6 µg/mL (≈ 1.54 µM); in the assay with A549, 0.6 µg/mL (≈ 1.54 µM); with MCF7 it was 0.2 µg/mL (≈ 0.515 µM); in the assay with HCT-8, 0.4 µg/mL (≈ 1.03 µM); in assay [2], 0.3 µg/mL (≈ 0.772 µM). In assay [3], the “Ratio ED50” value is given as 2.
For the compound `CC1=C(O)c2c(oc(-c3cccc4ccccc34)cc2=O)C(C)(C)C1=O` [2-(NAPHTHALEN-1-YL)DESMOSDUMOTIN B], the EC50 in the assay with PC-3 stood at 0.5 µg/mL (≈ 1.44 µM); in the assay on KB [1], 0.51 µg/mL (≈ 1.47 µM); in the assay with A549, 0.6 µg/mL (≈ 1.73 µM); with MCF7, 0.6 µg/mL (≈ 1.73 µM); with HCT-8 it was 0.4 µg/mL (≈ 1.15 µM); in assay [2] it was 0.16 µg/mL (≈ 0.462 µM). The “Ratio ED50” value in assay [3] is recorded as 3.2.
For the compound `CC1=C(O)c2c(oc(-c3ccccc3C)cc2=O)C(C)(C)C1=O` [2-METHYL DESMOSDUMOTIN B], the results for the EC50 (in the assay on KB [1]; in assay [2]) were 37.3 µg/mL (≈ 120 µM) and 1.75 µg/mL (≈ 5.64 µM), respectively. In addition, the “Ratio ED50” value in assay [3] was determined as 21.3.
As for `CC1=C(O)c2c(oc(-c3cc(C)cc(C)c3)cc2=O)C(C)(C)C1=O` [3,5-DIMETHYL DESMOSDUMOTIN B], the EC50 is 53 µg/mL (≈ 164 µM) in the assay with KB [1] and 2.91 µg/mL (≈ 8.97 µM) in assay [2]. In assay [3], the “Ratio ED50” value stood at 18.2.
Take `CCc1ccc(-c2cc(=O)c3c(o2)C(C)(C)C(=O)C(C)=C3O)cc1` [4-ETHYL DESMOSDUMOTIN B]: the EC50 in the assay with KB [1] was 20 µg/mL (≈ 61.7 µM); in assay [2] it was 1.54 µg/mL (≈ 4.75 µM). Further, in assay [3], the “Ratio ED50” value came to 13.
For the compound `CC1=C(O)c2c(oc(-c3ccc(C)cc3)cc2=O)C(C)(C)C1=O` [4-METHYL DESMOSDUMOTIN B], the EC50 turned out to be 22.5 µg/mL (≈ 72.6 µM) with KB [1] and 1.09 µg/mL (≈ 3.51 µM) in assay [2]. The “Ratio ED50” value in assay [3] is 20.7.
On to `CCC1=C(O)c2c(oc(-c3ccccc3)cc2=O)C(CC)(CC)C1=O` [6,8,8-TRIETHYL DESMOSDUMOTIN B], for which the result in the assay with PC-3, with A549 and in the assay with HCT-8 was inactive. Also, the results for the EC50 (in the assay with KB [1]; in the assay on MCF7; in assay [2]) were above 80 µg/mL, above 20 µg/mL and 0.36 µg/mL (≈ 1.06 µM), respectively. Besides, in assay [3], the “Ratio ED50” value is given as above 222.
As to `CCC1=C(O)c2c(oc(-c3cc4ccccc4c4ccccc34)cc2=O)C(CC)(CC)C1=O` [6,8,8-TRIETHYL-2-(PHENANTHREN-9-YL) DESMOSDUMOTIN B], the EC50 in the assay on PC-3 is 6 µg/mL (≈ 13.7 µM); with KB [1], 5 µg/mL (≈ 11.4 µM); in the assay on A549 it was 8 µg/mL (≈ 18.2 µM); with MCF7, 4 µg/mL (≈ 9.12 µM); in the assay on HCT-8, 5.6 µg/mL (≈ 12.8 µM); in assay [2], 4.3 µg/mL (≈ 9.81 µM). Moreover, the “Ratio ED50” value in assay [3] came to 1.2.
As to `CCC1=C(O)c2c(oc(-c3ccccc3C)cc2=O)C(CC)(CC)C1=O` [6,8,8-TRIETHYL-2-METHYL DESMOSDUMOTIN B], the EC50 came to 18 µg/mL (≈ 51.1 µM) in the assay on KB [1] and 0.1 µg/mL (≈ 0.284 µM) in assay [2].
Consider `CCC1=C(O)c2c(oc(-c3ccc(CC)cc3)cc2=O)C(CC)(CC)C1=O` [6,8,8-TRIETHYL-4-ETHYL DESMOSDUMOTIN B], for which the EC50 with KB [1] was 8 µg/mL (≈ 21.8 µM); in assay [2], 0.025 µg/mL (≈ 0.0682 µM). Moreover, the “Ratio ED50” value in assay [3] amounted to 320.
On to `CCC1=C(O)c2c(oc(-c3ccc(C)cc3)cc2=O)C(CC)(CC)C1=O` [6,8,8-TRIETHYL-4-METHYL DESMOSDUMOTIN B], for which the EC50 in the assay with PC-3 was 18 µg/mL (≈ 51.1 µM); in the assay on KB [1] it was 13.8 µg/mL (≈ 39.2 µM); in the assay with A549, 16 µg/mL (≈ 45.4 µM); with MCF7, above 20 µg/mL; in the assay with HCT-8, 15 µg/mL (≈ 42.6 µM); in assay [2], 0.03 µg/mL (≈ 0.0851 µM). Also, in assay [3], the “Ratio ED50” value stood at 460.
As to `CCC1=C(OC)C(CC)(CC)C2OC(c3ccccc3)=CC(=O)C2=C1O` (configuration not stated) [6,8,8-TRIETHYL-7-METHOXY DESMOSDUMOTIN B], the figures for the EC50 (in the assay with KB [1]; in assay [2]) were 20 µg/mL (≈ 56.4 µM) and 15.5 µg/mL (≈ 43.7 µM), respectively. In addition, the “Ratio ED50” value in assay [3] is reported as 1.3.
`CCCC1=C(O)c2c(oc(-c3ccccc3)cc2=O)C(CCC)(CCC)C1=O` [6,8,8-TRIPROPYL DESMOSDUMOTIN B]: the EC50 in the assay on KB [1] came to 4 µg/mL (≈ 10.5 µM); in assay [2] it was 0.63 µg/mL (≈ 1.66 µM). Besides, the “Ratio ED50” value in assay [3] turned out to be 6.4.
As to `CCCC1=C(OC)C(CCC)(CCC)C2OC(c3ccccc3)=CC(=O)C2=C1O` (configuration not stated) [6,8,8-TRIPROPYL-7-METHOXY DESMOSDUMOTIN B], the EC50 stood at 8.5 µg/mL (≈ 21.4 µM) in the assay with KB [1] and 7 µg/mL (≈ 17.7 µM) in assay [2]. Further, in assay [3], the “Ratio ED50” value came to 1.2.
For the compound `CCC1=C(O)c2c(oc(-c3ccccc3)cc2=O)C(C)(C)C1=O` [6-ETHYL-8,8-DIMETHYL DESMOSDUMOTIN B], the EC50 is above 20 µg/mL with KB [1] and 0.6 µg/mL (≈ 1.93 µM) in assay [2]. The “Ratio ED50” value in assay [3] was above 33.
As to `CC1=C(O)C(C)(C)c2oc(-c3ccccc3)cc(=O)c2C1=O` [DESMOTUMOTIN B], the outcome with PC-3 and in the assay on HCT-8 was inactive. Also, the EC50 with KB [1] was above 40 µg/mL; with A549, above 20 µg/mL; in the assay on MCF7, above 20 µg/mL; in assay [2], 2 µg/mL (≈ 6.75 µM). Also, the “Ratio ED50” value in assay [3] was above 20.
As to `CC[C@]1(O)C[C@H]2CN(CCc3c([nH]c4ccccc34)[C@@](C(=O)OC)(c3cc4c(cc3OC)N(C=O)[C@H]3[C@@](O)(C(=O)OC)[C@H](OC(C)=O)[C@]5(CC)C=CCN6CC[C@]43[C@@H]65)C2)C1` [VINCRISTINE], the EC50 in the assay with PC-3 amounted to 0.01 µg/mL (≈ 0.0121 µM); with KB [1], 0.015 µg/mL (≈ 0.0182 µM); in the assay on A549, 0.004 µg/mL (≈ 0.00485 µM); with MCF7, 0.01 µg/mL (≈ 0.0121 µM); in the assay with HCT-8, 0.02 µg/mL (≈ 0.0242 µM); in assay [2], 7 µg/mL (≈ 8.49 µM). The “Ratio ED50” value in assay [3] worked out at 0.002.

These data come from ChEMBL document CHEMBL1150376, “Antitumor agents 260. New desmosdumotin B analogues with improved in vitro anticancer activity” (2008).
